ChEMBL document CHEMBL4689842, “EUbOPEN Chemogenomics Library wave 1” (2021)
Where “and” joins values, the source holds several entries; their conditions need not be identical. Equal entries are not always repeated.

Test system: HEK-293T
Assay: Multiplex assay against HEK293T;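 on Population Tubulin-Different-Phenotype (%): share of the cells with healthy nuclei that show this phenotype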
Assay type: toxicity, cell-based
Settings: human
In short: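 Imaging took place on a CQ1 microscope at 37°C and 5% CO2 once compound had been added to live cells stained at seeding with Hoechst33342, BioTracker Green Microtubule Cytoskeleton Dye, MitoTracker Red and Annexin V Alexa Fluor 680. CellPathfinder machine-learning gating classed cells as Hoechst high-intensity objects or normal cells, classed normal cells as having healthy, pyknosed or fragmented nuclei, and classed pyknosed cells as mitotic or apoptotic. Tubulin, mitochondrial-mass and membrane-permeability phenotypes are per cents of the healthy-nucleus cells.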

[1] = 12 h, 1 µM, compound concentration 1 uM, replicate 1
[2] = 12 h, 1 µM, compound concentration 1 uM, replicate 2
[3] = 12 h, 10 µM, compound concentration 10 uM, replicate 1
[4] = 12 h, 10 µM, compound concentration 10 uM, replicate 2
[5] = 24 h, 1 µM, compound concentration 1 uM, replicate 1
[6] = 24 h, 1 µM, compound concentration 1 uM, replicate 2
[7] = 24 h, 10 µM, compound concentration 10 uM, replicate 1
[8] = 24 h, 10 µM, compound concentration 10 uM, replicate 2
[9] = 48 h, 1 µM, compound concentration 1 uM, replicate 1
[10] = 48 h, 1 µM, compound concentration 1 uM, replicate 2
[11] = 48 h, 10 µM, compound concentration 10 uM, replicate 1
[12] = 48 h, 10 µM, compound concentration 10 uM, replicate 2

Structure (SMILES): CCC1=C[C@@H]2C[N@](C1)Cc1c([nH]c3ccccc13)[C@@](C(=O)OC)(c1cc3c(cc1OC)N(C)[C@H]1[C@@](O)(C(=O)OC)[C@H](OC(C)=O)[C@]4(CC)C=CCN5CC[C@]31[C@@H]54)C2.O=C(O)C(O)C(O)C(=O)O.O=C(O)C(O)C(O)C(=O)O [VINORELBINE TARTRATE]
- Population Apoptotic (%) [1]: 25% and 14%
- Population Fragmented Nuclei (%) [1]: 25% and 16%
- Population Healthy Nuclei (%) [1]: 32% and 48%
- Population Hoechst High Intensity Objects (%) [1]: 18% and 15%
- Population Mitochondria Different-Phenotype (%) [1]: 18% and 9%
- Population Mitotic Cells (%) [1]: 75% and 85%
- Population Normal (%) [1]: 81% and 84%
- Population Pyknosed Nuclei (%) [1]: 41% and 35%
- Total Cell Count [1]: 502 and 565
- Population Apoptotic (%) [2]: 17% and 8%
- Population Fragmented Nuclei (%) [2]: 3% and 4%
- Population Healthy Nuclei (%) [2]: 57% and 63%
- Population Hoechst High Intensity Objects (%) [2]: 4% and 3%
- Population Membrane Permeable-Phenotype (%) [2]: 12% and 0%
- Population Mitochondria Different-Phenotype (%) [2]: 27% and 14%
- Population Mitotic Cells (%) [2]: 83% and 91%
- Population Normal (%) [2]: 95% and 96%
- Population Pyknosed Nuclei (%) [2]: 38% and 31%
- Total Cell Count [2]: 945 and 1247
- Population Apoptotic (%) [3]: 31% and 19%
- Population Fragmented Nuclei (%) [3]: 29% and 13%
- Population Healthy Nuclei (%) [3]: 22% and 49%
- Population Hoechst High Intensity Objects (%) [3]: 19% and 15%
- Population Mitochondria Different-Phenotype (%) [3]: 13% and 9%
- Population Mitotic Cells (%) [3]: 68% and 80%
- Population Normal (%) [3]: 80% and 84%
- Population Pyknosed Nuclei (%) [3]: 48% and 37%
- Total Cell Count [3]: 499 and 592
- Population Apoptotic (%) [4]: 13% and 7%
- Population Fragmented Nuclei (%) [4]: 3%
- Population Healthy Nuclei (%) [4]: 54% and 62%
- Population Hoechst High Intensity Objects (%) [4]: 2%
- Population Membrane Permeable-Phenotype (%) [4]: 10% and 0%
- Population Mitochondria Different-Phenotype (%) [4]: 22% and 16%
- Population Mitotic Cells (%) [4]: 86% and 92%
- Population Normal (%) [4]: 97%
- Population Pyknosed Nuclei (%) [4]: 41% and 33%
- Total Cell Count [4]: 964 and 1090
- Population Apoptotic (%) [5]: 13% and 28%
- Population Fragmented Nuclei (%) [5]: 15% and 27%
- Population Healthy Nuclei (%) [5]: 47% and 33%
- Population Hoechst High Intensity Objects (%) [5]: 12% and 20%
- Population Membrane Permeable-Phenotype (%) [5]: 0% and 13%
- Population Mitotic Cells (%) [5]: 86% and 71%
- Population Normal (%) [5]: 87% and 79%
- Population Pyknosed Nuclei (%) [5]: 36% and 38%
- Total Cell Count [5]: 530 and 459
- Population Apoptotic (%) [6]: 14% and 8%
- Population Fragmented Nuclei (%) [6]: 7% and 9%
- Population Healthy Nuclei (%) [6]: 36% and 69%
- Population Hoechst High Intensity Objects (%) [6]: 6% and 3%
- Population Membrane Permeable-Phenotype (%) [6]: 8%
- Population Mitochondria Different-Phenotype (%) [6]: 28%
- Population Mitotic Cells (%) [6]: 85% and 91%
- Population Normal (%) [6]: 93% and 96%
- Population Pyknosed Nuclei (%) [6]: 55% and 21%
- Total Cell Count [6]: 914 and 1303
- Population Apoptotic (%) [7]: 20% and 38%
- Population Fragmented Nuclei (%) [7]: 16% and 29%
- Population Healthy Nuclei (%) [7]: 45% and 26%
- Population Hoechst High Intensity Objects (%) [7]: 9% and 20%
- Population Mitochondria Different-Phenotype (%) [7]: 10% and 13%
- Population Mitotic Cells (%) [7]: 79% and 61%
- Population Normal (%) [7]: 90% and 79%
- Population Pyknosed Nuclei (%) [7]: 37% and 44%
- Total Cell Count [7]: 529 and 482
- Population Apoptotic (%) [8]: 11% and 5%
- Population Fragmented Nuclei (%) [8]: 3% and 6%
- Population Healthy Nuclei (%) [8]: 37% and 72%
- Population Hoechst High Intensity Objects (%) [8]: 3% and 2%
- Population Membrane Permeable-Phenotype (%) [8]: 9% and 0%
- Population Mitotic Cells (%) [8]: 88% and 94%
- Population Normal (%) [8]: 96% and 97%
- Population Pyknosed Nuclei (%) [8]: 58% and 21%
- Total Cell Count [8]: 920 and 1144

Structure (SMILES): Cc1c[nH]c2nccc(Oc3c(F)cc(Nc4cc(Cl)nc(N)n4)cc3F)c12 [BAY-549]
- Population Apoptotic (%) [1]: 37%
- Population Fragmented Nuclei (%) [1]: 15%
- Population Healthy Nuclei (%) [1]: 32%
- Population Hoechst High Intensity Objects (%) [1]: 12%
- Population Membrane Permeable-Phenotype (%) [1]: 0%
- Population Mitochondria Different-Phenotype (%) [1]: 71%
- Population Mitotic Cells (%) [1]: 62%
- Population Normal (%) [1]: 87%
- Population Pyknosed Nuclei (%) [1]: 52%
- Population Tubulin-Different-Phenotype (%) [1]: 31%
- Total Cell Count [1]: 310
- Population Apoptotic (%) [2]: 13%
- Population Fragmented Nuclei (%) [2]: 7%
- Population Healthy Nuclei (%) [2]: 54%
- Population Hoechst High Intensity Objects (%) [2]: 4%
- Population Membrane Permeable-Phenotype (%) [2]: 8%
- Population Mitochondria Different-Phenotype (%) [2]: 8%
- Population Mitotic Cells (%) [2]: 86%
- Population Normal (%) [2]: 95%
- Population Pyknosed Nuclei (%) [2]: 37%
- Population Tubulin-Different-Phenotype (%) [2]: 14%
- Total Cell Count [2]: 236
- Population Apoptotic (%) [3]: 45%
- Population Fragmented Nuclei (%) [3]: 9%
- Population Healthy Nuclei (%) [3]: 45%
- Population Hoechst High Intensity Objects (%) [3]: 8%
- Population Mitochondria Different-Phenotype (%) [3]: 65%
- Population Mitotic Cells (%) [3]: 54%
- Population Normal (%) [3]: 91%
- Population Pyknosed Nuclei (%) [3]: 44%
- Population Tubulin-Different-Phenotype (%) [3]: 5%
- Total Cell Count [3]: 370
- Population Apoptotic (%) [4]: 16%
- Population Fragmented Nuclei (%) [4]: 5%
- Population Healthy Nuclei (%) [4]: 42%
- Population Hoechst High Intensity Objects (%) [4]: 3%
- Population Membrane Permeable-Phenotype (%) [4]: 0%
- Population Mitochondria Different-Phenotype (%) [4]: 11%
- Population Mitotic Cells (%) [4]: 83%
- Population Normal (%) [4]: 96%
- Population Pyknosed Nuclei (%) [4]: 52%
- Population Tubulin-Different-Phenotype (%) [4]: 1%
- Total Cell Count [4]: 247
- Population Apoptotic (%) [5]: 45%
- Population Fragmented Nuclei (%) [5]: 14%
- Population Healthy Nuclei (%) [5]: 32%
- Population Hoechst High Intensity Objects (%) [5]: 10%
- Population Membrane Permeable-Phenotype (%) [5]: 2%
- Population Mitochondria Different-Phenotype (%) [5]: 47%
- Population Mitotic Cells (%) [5]: 54%
- Population Normal (%) [5]: 89%
- Population Pyknosed Nuclei (%) [5]: 52%
- Population Tubulin-Different-Phenotype (%) [5]: 25%
- Total Cell Count [5]: 284
- Population Apoptotic (%) [6]: 18%
- Population Fragmented Nuclei (%) [6]: 13%
- Population Healthy Nuclei (%) [6]: 66%
- Population Hoechst High Intensity Objects (%) [6]: 3%
- Population Membrane Permeable-Phenotype (%) [6]: 8%
- Population Mitochondria Different-Phenotype (%) [6]: 10%
- Population Mitotic Cells (%) [6]: 81%
- Population Normal (%) [6]: 96%
- Population Pyknosed Nuclei (%) [6]: 19%
- Population Tubulin-Different-Phenotype (%) [6]: 7%
- Total Cell Count [6]: 255
- Population Apoptotic (%) [7]: 48%
- Population Fragmented Nuclei (%) [7]: 11%
- Population Healthy Nuclei (%) [7]: 41%
- Population Hoechst High Intensity Objects (%) [7]: 9%
- Population Mitochondria Different-Phenotype (%) [7]: 51%
- Population Mitotic Cells (%) [7]: 51%
- Population Normal (%) [7]: 90%
- Population Pyknosed Nuclei (%) [7]: 46%
- Population Tubulin-Different-Phenotype (%) [7]: 4%
- Total Cell Count [7]: 375
- Population Apoptotic (%) [8]: 31%
- Population Fragmented Nuclei (%) [8]: 6%
- Population Healthy Nuclei (%) [8]: 49%
- Population Hoechst High Intensity Objects (%) [8]: 2%
- Population Membrane Permeable-Phenotype (%) [8]: 0%
- Population Mitochondria Different-Phenotype (%) [8]: 21%
- Population Mitotic Cells (%) [8]: 68%
- Population Normal (%) [8]: 97%
- Population Pyknosed Nuclei (%) [8]: 44%
- Population Tubulin-Different-Phenotype (%) [8]: 5%
- Total Cell Count [8]: 233
- Population Apoptotic (%) [9]: 48%
- Population Fragmented Nuclei (%) [9]: 29%
- Population Healthy Nuclei (%) [9]: 34%
- Population Hoechst High Intensity Objects (%) [9]: 9%
- Population Membrane Permeable-Phenotype (%) [9]: 1%
- Population Mitochondria Different-Phenotype (%) [9]: 24%
- Population Mitotic Cells (%) [9]: 51%
- Population Normal (%) [9]: 90%
- Population Pyknosed Nuclei (%) [9]: 36%
- Population Tubulin-Different-Phenotype (%) [9]: 24%
- Total Cell Count [9]: 307
- Population Apoptotic (%) [10]: 28%
- Population Fragmented Nuclei (%) [10]: 25%
- Population Healthy Nuclei (%) [10]: 64%
- Population Hoechst High Intensity Objects (%) [10]: 2%
- Population Membrane Permeable-Phenotype (%) [10]: 8%
- Population Mitochondria Different-Phenotype (%) [10]: 4%
- Population Mitotic Cells (%) [10]: 71%
- Population Normal (%) [10]: 97%
- Population Pyknosed Nuclei (%) [10]: 10%
- Population Tubulin-Different-Phenotype (%) [10]: 10%
- Total Cell Count [10]: 336
- Population Apoptotic (%) [11]: 60%
- Population Fragmented Nuclei (%) [11]: 16%
- Population Healthy Nuclei (%) [11]: 34%
- Population Hoechst High Intensity Objects (%) [11]: 9%
- Population Mitochondria Different-Phenotype (%) [11]: 45%
- Population Mitotic Cells (%) [11]: 39%
- Population Normal (%) [11]: 90%
- Population Pyknosed Nuclei (%) [11]: 48%
- Population Tubulin-Different-Phenotype (%) [11]: 6%
- Total Cell Count [11]: 330
- Population Apoptotic (%) [12]: 56%
- Population Fragmented Nuclei (%) [12]: 4%
- Population Healthy Nuclei (%) [12]: 47%
- Population Hoechst High Intensity Objects (%) [12]: 3%
- Population Membrane Permeable-Phenotype (%) [12]: 1%
- Population Mitochondria Different-Phenotype (%) [12]: 10%
- Population Mitotic Cells (%) [12]: 43%
- Population Normal (%) [12]: 96%
- Population Pyknosed Nuclei (%) [12]: 47%
- Population Tubulin-Different-Phenotype (%) [12]: 8%
- Total Cell Count [12]: 219
